Test results: PubChem BioAssay AID1448 (The Scripps Research Institute Molecular Screening Center, 2008)
The whole screen tested about 220,000 compounds, of which about 630 (0.29%) were called active. This excerpt belongs to a sample that is enriched for actives. Unmarked numbers belong to inactive results.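 How the source made its calls: active means activation above its plate's cutoff, the mean activation of the plate's test wells plus 3 SD (cut at about 12% in these data); inactive means the rest.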

What follows are molecules tested against Mucolipin-3 (Homo sapiens) (UniProt Q8TDD5) (assay: activators of mucolipin-3 cation channel – cell-based, HEK293 TRPML3-YFP, Fluo-8 calcium fluorescence, 3 µM, primary screen (AID 1448)). Details: at 3 µM, stronger effect = higher value, 100% = the carbachol control signal.
Summary of the method: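 Test system – HEK293 line with stable expression of human TRPML3-YFP channel · Control set – carbachol 87 µM final as high control (100%), DMSO as low control (0%) · Signal – Fluo-8 calcium dye fluorescence, ex 470-495, em 515-575 nm · Incubation – 1-h 37 °C dye load, 5-s basal, 120-s post-compound reads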

Chain of Mucolipin-3 (Homo sapiens) (Q8TDD5 whole entry, looked up): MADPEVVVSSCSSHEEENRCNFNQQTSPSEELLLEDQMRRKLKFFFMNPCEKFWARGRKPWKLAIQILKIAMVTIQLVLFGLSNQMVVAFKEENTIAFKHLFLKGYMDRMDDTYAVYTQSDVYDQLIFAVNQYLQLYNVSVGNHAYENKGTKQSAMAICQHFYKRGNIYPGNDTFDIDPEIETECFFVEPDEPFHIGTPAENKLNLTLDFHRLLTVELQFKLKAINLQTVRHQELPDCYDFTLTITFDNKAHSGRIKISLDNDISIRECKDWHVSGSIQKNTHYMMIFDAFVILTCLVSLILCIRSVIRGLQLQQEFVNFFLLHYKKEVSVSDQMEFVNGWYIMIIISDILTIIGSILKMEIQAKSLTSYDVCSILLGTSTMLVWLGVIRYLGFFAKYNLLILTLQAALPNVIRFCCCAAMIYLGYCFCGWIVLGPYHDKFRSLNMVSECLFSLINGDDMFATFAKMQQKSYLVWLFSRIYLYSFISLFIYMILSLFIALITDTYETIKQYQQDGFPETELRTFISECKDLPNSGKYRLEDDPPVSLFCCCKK

Row | Structure (SMILES) | activation
1 | Cc1cc(C)nc(/N=C2\NC(=O)CC(C(=O)O)N2c2ccc(Cl)cc2Cl)n1 (stereo not drawn) | 0.53%
2 | CCN1CCN(c2nc(Nc3cccc(F)c3)nc(N)c2[N+](=O)[O-])CC1 | 0.34%
3 | Cc1sc2nc(CC(N)=O)[nH]c(=O)c2c1-c1ccccc1 | 0.25%
4 | Cc1cs/c(=N\N=C\c2ccc(O)cc2)n1Cc1ccco1 | -0.12%
5 | CCOc1ccc(S(=O)(=O)N2CCCCCC2)c2ccccc12 | 101% (active)
6 | Cc1sc2ncnc(Sc3nc4ccccc4s3)c2c1C | 0.98%
7 | COCCNC(=O)C(OC(=O)c1cccs1)c1ccc(F)cc1 (stereo not drawn) | 0.35%
8 | COc1cccc(CC(=O)N2CCCC(CCC(=O)N3CCN(c4ccccn4)CC3)C2)c1 (stereo not drawn) | 2.9%
9 | Cc1[nH]n(-c2ccccc2)c(=O)c1N=Nc1ccccc1C(=O)N1CCCCC1 | 0.09%
10 | NS(=O)(=O)c1ccc(NC(=O)COC(=O)c2c3c(nc4ccccc24)/C(=C\c2ccc4c(c2)OCO4)CCC3)cc1 | 24% (active)
11 | CC(C)n1c(CN2CCN(Cc3ccccc3)CC2)nc2ccccc21 | 0.13%
12 | COc1ccc(/C=N/NC(=O)C(C)N(c2ccc(OC)cc2)S(C)(=O)=O)cc1 (stereo not drawn) | 0.53%
13 | CCOC(=O)C1=C(NC(=S)NC(=O)c2ccccc2)c2ccccc2CC1(C)C | 43.3% (active)
14 | COC(=O)c1ccc(NC(=O)c2ccccc2NS(=O)(=O)c2ccccc2)cc1 | 11.1%
15 | Cc1cc(Cl)ccc1OCc1nc(-c2ccncc2)no1 | -0.07%
16 | COC(=O)c1ccccc1N=Nc1c(C)[nH][nH]c1=O | 0.25%
17 | O=C(c1nnc(-c2ccc(Cl)cc2)o1)C1CCCC1 | 0.06%
18 | CN(Cc1nc(-c2cnccn2)no1)Cc1n[nH]c2c1CCCCC2 | 0.69%
19 | Cc1cccc(-n2cnc(C(=O)NNC(=S)Nc3ccccc3)c2)n1 | 0.89%
20 | O=C(NCCc1c[nH]c2ccccc12)C(=O)NCC1CCCO1 (stereo not drawn) | 0.08%

Row | Structure (SMILES) | activation
21 | O=C(O)C(c1ccccc1)C1(O)CCCCC1 (stereo not drawn) | 1.12%
22 | CCOCC(=O)Nc1ncc(S(=O)(=O)c2ccc([N+](=O)[O-])cc2)s1 | 2.38%
23 | CC(=O)OC(C)C[N+](C)(C)C (stereo not drawn) | 78.4% (active)
24 | CN(C)c1ccnc2sc(C(=O)c3ccccc3)c(N)c12 | -0.55%
25 | CC(C)Cc1nc(Cl)c(C#N)c2c1CCC2 | -0.84%
26 | CCOC(=O)c1c(-c2ccccc2)csc1NC(=S)NC(=O)c1ccccc1 | -0.33%
27 | COc1cc(N/C=C2\CC(=O)NC(C)=C2C#N)cc(OC)c1OC | 0.7%
28 | Cc1cccc(NC(=O)CN2C(=O)c3ccccc3C2=O)c1C | 1.15%
29 | Cc1ccc(CN(C)CC(=O)Nc2cccc([N+](=O)[O-])c2)o1 | -0.52%
30 | CN(c1ccccc1)c1ccc(/C=c2\s/c(=C(/C#N)C(=O)C(C)(C)C)n(Cc3ccco3)c2=O)cc1 | 14.8% (active)
31 | Cc1nonc1C1CCCN1Cc1nc(-c2ccc(F)cc2F)oc1C (stereo not drawn) | 0.58%
32 | OCC(O)CN(c1ccccc1)c1ccccc1 (stereo not drawn) | 0.25%
33 | O=C(NC(Nc1nc2ccc([N+](=O)[O-])cc2s1)(C(F)(F)F)C(F)(F)F)c1ccccc1 | 13% (active)
34 | COc1ccc(-c2noc(-c3ccc(C)cc3)n2)cc1 | 1.08%
35 | COc1ccc(-c2cn(-c3ccc(OC)cc3)c(=S)[nH]2)cc1 | 0.32%
36 | CC1CCCC(NC(=O)COC(=O)[C@@H]2CC(O)CN2S(=O)(=O)c2ccc3c(c2)OCCO3)C1C (stereo partly drawn) | 0.86%
37 | O=C(CN1CCN(c2nc(-c3ccccc3)cs2)CC1)NCc1ccc2c(c1)OCO2 | 0.02%
38 | Cc1cc(C)cc(C(=O)NCC(=O)OCC(=O)N2CCCCC2)c1 | 0.67%
39 | CC(NC(=O)COC(=O)c1ccc2c(c1)OCO2)c1ccccc1 (stereo not drawn) | -0.07%
40 | COc1ccc(-c2noc(CSc3ccc(C)cc3)n2)cc1 | 0.35%

Row | Structure (SMILES) | activation
41 | CCC(C(=O)Nc1ccc2c(c1)OCCO2)c1ccccc1 (stereo not drawn) | -0.06%
42 | CCCC(=O)Nc1cccc(NC(=S)NC(=O)C(C)Oc2ccc(Cl)cc2Cl)c1 (stereo not drawn) | 0.1%
43 | O=C(COC(=O)c1c2c(nc3ccccc13)/C(=C\c1cccs1)CCC2)Nc1ccccc1Cl | 0.46%
44 | NS(=O)(=O)c1ccc(NC(=S)NNC(=O)c2cccs2)cc1 | -0.19%
45 | CCOc1cc(/C=C(\C#N)c2nc(-c3cccs3)c(NC(C)=O)s2)ccc1O | 9.68%
46 | CCOc1ccc(Br)cc1S(=O)(=O)N1CCC(C(=O)O)CC1 | 1.07%
47 | CC1=CC(C)(C)N(C(=O)CSc2nccn2C)c2cc(C)ccc21 | -1.12%
48 | CCCC(=O)Nc1ccc2c(c1)nc(CCNC(=O)c1ccco1)n2C | 0.81%
49 | CN(CC(=O)Nc1cccc(F)c1)CC(=O)Nc1cccc([N+](=O)[O-])c1 | 26.9% (active)
50 | O=C(CSc1nnc(-c2ccccc2)o1)N1CCOCC1 | 0.92%
51 | O=C(NNS(=O)(=O)Cc1ccccc1)c1ccc([N+](=O)[O-])cc1 | 0.34%
52 | COc1cc(OC)c(-n2cc(-c3ccc(Cl)cc3)[nH]c2=O)cc1Cl | 12.1% (active)
53 | CCC(C)(C)NC(=O)C(c1ccc(O)cc1)N(C(=O)Cn1nnc2ccccc21)c1ccc(NC(C)=O)cc1 (stereo not drawn) | 0.14%
54 | COc1ccc(C2(CNC(=O)C(c3ccccc3)c3ccccc3)CCOCC2)cc1OC | 0%
55 | COc1ccc(C(=O)N/N=c2\oc3ccccc3cc2C(N)=O)cc1 | 0.85%
56 | CCC(C)(C)c1ccc(OCC(=O)N(C)C)c(C(C)(C)CC)c1 | 0.49%
57 | Cc1ccc(O)c(NC(=S)NC(=O)COc2ccc(Br)cc2)c1 | 20.5% (active)
58 | CC(C[N+](C)(C)C)OC(N)=O (stereo not drawn) | 3.52%
